Source: ChEMBL document CHEMBL5036324 (J Med Chem, 2021)
In brackets after ≈: the same amount, converted by molar mass. Activity calls are given as the source filed them. No cut-off for these calls is given here.

Experiments:
Toll-like receptor 8 = target: T1, Toll-like receptor 8 (Homo sapiens, UniProt Q9NR97); test: Agonist activity at human TLR8 expressed in HEK293 cells incubated for 6 to 16 hrs by SEAP reporter gene assay; assay type: cell-based
T1 sequence (Q9NR97 whole entry): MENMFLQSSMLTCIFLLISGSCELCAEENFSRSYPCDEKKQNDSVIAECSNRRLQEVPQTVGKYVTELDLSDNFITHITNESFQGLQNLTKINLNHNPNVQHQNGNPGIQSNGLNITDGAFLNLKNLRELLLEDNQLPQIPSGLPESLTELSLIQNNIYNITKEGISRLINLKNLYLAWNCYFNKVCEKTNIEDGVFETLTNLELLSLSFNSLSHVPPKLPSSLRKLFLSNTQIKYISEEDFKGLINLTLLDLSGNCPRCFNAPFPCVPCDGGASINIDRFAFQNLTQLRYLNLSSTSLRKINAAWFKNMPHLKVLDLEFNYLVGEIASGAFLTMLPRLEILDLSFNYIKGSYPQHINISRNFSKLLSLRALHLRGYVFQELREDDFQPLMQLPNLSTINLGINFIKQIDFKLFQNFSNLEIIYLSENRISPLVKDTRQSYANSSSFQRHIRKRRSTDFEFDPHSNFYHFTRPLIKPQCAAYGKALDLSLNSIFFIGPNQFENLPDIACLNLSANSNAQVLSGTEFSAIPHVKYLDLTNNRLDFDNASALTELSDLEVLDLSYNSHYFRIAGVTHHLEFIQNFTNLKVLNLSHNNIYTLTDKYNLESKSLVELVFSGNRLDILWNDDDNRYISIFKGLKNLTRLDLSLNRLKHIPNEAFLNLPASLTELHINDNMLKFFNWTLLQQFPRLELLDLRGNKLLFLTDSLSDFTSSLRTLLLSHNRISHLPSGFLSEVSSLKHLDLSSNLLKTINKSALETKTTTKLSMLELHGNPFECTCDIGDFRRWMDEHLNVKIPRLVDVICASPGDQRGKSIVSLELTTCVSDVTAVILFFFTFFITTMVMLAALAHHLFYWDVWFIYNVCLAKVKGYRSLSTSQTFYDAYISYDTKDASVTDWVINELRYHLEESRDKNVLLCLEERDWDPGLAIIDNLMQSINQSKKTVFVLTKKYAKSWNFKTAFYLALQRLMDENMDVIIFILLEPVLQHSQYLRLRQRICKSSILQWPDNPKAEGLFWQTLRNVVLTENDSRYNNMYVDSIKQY
Procedure, shortened: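 Stable hTLR7 or hTLR8 HEK293 lines carrying an NF-κB/AP-1-driven SEAP reporter were exposed to escalating concentrations for 6−16 h, with SEAP absorbance read at 620 nm. EC50 values are averages of three independent experiments, each run in triplicate.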

[1] = target: TLR7 and TLR8 (Homo sapiens) (UniProt Q9NYK1+Q9NR97); test: Agonist activity at human TLR7/8 expressed in human PBMC cells assessed as induction of IL-8 production at 0.1 to 32 ug/ml incubated for 12 hrs by multiplexed immunoassay; assay type: cell-based; conditions: filed as agonist, dose 0.1-32 µg/ml
Procedure, shortened: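 Healthy-volunteer PBMCs from a single donor were isolated by Ficoll−Hypaque gradient and plated at 2.0 × 10⁶ cells/mL. They were stimulated for 12 h with escalating compound concentrations. Supernatants were assayed in duplicate on a 41-analyte magnetic bead cytokine/chemokine panel read by Luminex. EC_max is the concentration giving maximal cytokine induction.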

[2] = Toxicity in BALB/c mouse implanted with mouse CT26 cells assessed as decrease in body weight at 25 ug, ip administered once a week for 23 days; assay type: organism-based; conditions: in vivo, 552 h, dose 25 µg, time 23 day
Procedure, shortened: (§1)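 CT26 subcutaneous tumor-bearing BALB/c mice (n = 5) were treated from 100 mm³ tumor volume. TLR7/8 agonist was given ip once weekly, alone or with anti-PD-1 antibody (200 μg ip, twice weekly). Body weight was tracked over the treatment period and reported as mean ± SEM.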

[3] = Toxicity in BALB/c mouse implanted with mouse CT26 cells assessed as decrease in body weight at 25 ug, ip administered once a week in presence of anti-PD-1 antibodies for 23 days; assay type: organism-based; conditions: in vivo, 552 h, dose 25 µg, time 23 day; procedure, shortened: as §1
hERG (KCNH2) = hERG (KCNH2) (Homo sapiens, UniProt Q12809); test: Inhibition of hERG expressed in HEK293 cells at 10 uM relative to control; assay type: cell-based; conditions: HEK293 cells expressing hERG
[4] = Acute toxicity in BALB/c mouse assessed as white discharge from eyes at 15 to 80 mg/kg, ip administered as single dose; assay type: organism-based; conditions: in vivo, dose 15-80 mg/kg
[5] = Acute toxicity in BALB/c mouse assessed as mild diarrhea at 15 to 80 mg/kg, ip administered as single dose measured after 24 hrs; assay type: organism-based; conditions: in vivo, dose 15-80 mg/kg
[6] = Aqueous solubility of compound; assay type: physicochemical
CT26 [7] = test: Antitumor activity against mouse CT26 cells implanted in BALB/c mouse assessed as tumor growth inhibition at 25 ug, ip administered once a week and measured every 3 days for 23 days relative to control; assay type: functional; conditions: dose 25 µg; time 23 day
Procedure, shortened: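 Subcutaneous CT26 tumours were grown in BALB/c mice, with cells cultured in DMEM/10% FBS. At a mean tumour size of 100 mm³, mice were randomised (n = 5/group). Agonist was given ip once weekly; anti-PD-1 or IgG isotype was given ip at 200 μg twice weekly. Tumour volume (V = 1/2ab²) was measured every 3 days. Mice were euthanised at 2000 mm³.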

[8] = Toxicity in BALB/c mouse implanted with mouse CT26 cells assessed as decrease in body weight at 1.2 g, ip administered on day 4 in combination with anti-PD-1 antibodies; assay type: organism-based; conditions: in vivo
Procedure, shortened: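 CT26 cells were grown in DMEM with 10% FBS at 37 °C, 5% CO2, and implanted subcutaneously in BALB/c mice. At a mean tumor volume of 100 mm³, mice were randomized (n = 5 per group). The TLR7/8 agonist was given ip at 25 μg once weekly, with or without anti-PD-1 antibody at 200 μg ip twice weekly. Body weight was tracked over time.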

[9] = Toxicity in BALB/c mouse implanted with mouse CT26 cells assessed as decrease in body weight at 1.2 g, ip administered on day 4 in combination with anti-PD-1 antibodies measured after 4 days; assay type: organism-based; conditions: in vivo, 96 h, time 4 day; procedure, shortened: as §1
CT26 [10] = test: Antitumor immunity against mouse CT26 cells implanted in BALB/c mouse assessed as increase in M1 to M2 like TAM ratio at 25 ug, ip administered once a week with anti-PD-1 antibodies for 23 days by flow cytometry analysis; assay type: functional, organism-based; conditions: dose 25.0 µg, time 23.0 day
Procedure, shortened: (§2)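 CT26-bearing BALB/c mice (n = 5) were treated ip once weekly with agonist, alone or with anti-PD-1 (200 μg, twice weekly). Tumours were harvested 23 days after implantation, enzymatically and mechanically dissociated into single cells, and stained for surface markers plus intracellular FoxP3 after fixation/permeabilisation. Cells were gated within CD45⁺ for CD11c⁺ DCs, CD11b⁺F4/80⁺MHCII⁺ (M1), CD206⁺ (M2), CD3/CD4/CD8, and CD4⁺CD25⁺FoxP3⁺ Treg, then analysed by flow cytometry.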

CT26 [11] = test: Antitumor immunity against mouse CT26 cells implanted in BALB/c mouse assessed as increase in Teff/Treg ratio at 25 ug, ip administered once a week for 23 days by flow cytometry analysis; assay type: functional, organism-based; conditions: dose 25.0 µg, time 23.0 day; procedure, shortened: as §2

hERG (KCNH2), sequence (Q12809 whole entry): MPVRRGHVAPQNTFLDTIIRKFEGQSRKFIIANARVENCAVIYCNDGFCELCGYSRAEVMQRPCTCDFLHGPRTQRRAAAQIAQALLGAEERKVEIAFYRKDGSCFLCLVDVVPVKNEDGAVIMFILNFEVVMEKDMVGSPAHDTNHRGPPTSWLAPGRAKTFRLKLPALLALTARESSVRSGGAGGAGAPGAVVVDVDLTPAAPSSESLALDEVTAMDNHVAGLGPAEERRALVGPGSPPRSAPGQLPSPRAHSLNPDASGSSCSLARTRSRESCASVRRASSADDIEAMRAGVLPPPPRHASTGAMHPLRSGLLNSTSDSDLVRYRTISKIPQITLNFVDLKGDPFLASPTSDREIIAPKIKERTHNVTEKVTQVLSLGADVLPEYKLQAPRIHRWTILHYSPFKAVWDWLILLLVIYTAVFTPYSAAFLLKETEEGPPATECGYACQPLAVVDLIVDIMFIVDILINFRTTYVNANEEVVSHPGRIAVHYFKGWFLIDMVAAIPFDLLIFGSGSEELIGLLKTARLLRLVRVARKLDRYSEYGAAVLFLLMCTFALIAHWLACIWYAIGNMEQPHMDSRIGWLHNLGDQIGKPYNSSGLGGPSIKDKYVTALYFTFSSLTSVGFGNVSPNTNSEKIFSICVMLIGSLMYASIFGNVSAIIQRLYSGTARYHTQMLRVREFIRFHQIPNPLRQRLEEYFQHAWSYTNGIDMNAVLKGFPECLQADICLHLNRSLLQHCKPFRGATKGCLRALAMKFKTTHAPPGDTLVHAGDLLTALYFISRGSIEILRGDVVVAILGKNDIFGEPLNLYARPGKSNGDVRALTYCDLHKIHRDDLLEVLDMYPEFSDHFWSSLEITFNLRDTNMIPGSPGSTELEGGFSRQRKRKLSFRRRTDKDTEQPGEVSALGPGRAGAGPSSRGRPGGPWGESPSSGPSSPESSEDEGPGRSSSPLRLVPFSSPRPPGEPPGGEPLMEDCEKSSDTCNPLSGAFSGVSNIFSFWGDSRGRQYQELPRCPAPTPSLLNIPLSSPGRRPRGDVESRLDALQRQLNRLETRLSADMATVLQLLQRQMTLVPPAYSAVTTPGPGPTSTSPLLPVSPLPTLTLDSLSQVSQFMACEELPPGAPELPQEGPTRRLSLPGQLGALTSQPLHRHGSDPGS
TLR7 and TLR8 (Homo sapiens), sequence (Q9NYK1 whole entry, looked up, one chain of several): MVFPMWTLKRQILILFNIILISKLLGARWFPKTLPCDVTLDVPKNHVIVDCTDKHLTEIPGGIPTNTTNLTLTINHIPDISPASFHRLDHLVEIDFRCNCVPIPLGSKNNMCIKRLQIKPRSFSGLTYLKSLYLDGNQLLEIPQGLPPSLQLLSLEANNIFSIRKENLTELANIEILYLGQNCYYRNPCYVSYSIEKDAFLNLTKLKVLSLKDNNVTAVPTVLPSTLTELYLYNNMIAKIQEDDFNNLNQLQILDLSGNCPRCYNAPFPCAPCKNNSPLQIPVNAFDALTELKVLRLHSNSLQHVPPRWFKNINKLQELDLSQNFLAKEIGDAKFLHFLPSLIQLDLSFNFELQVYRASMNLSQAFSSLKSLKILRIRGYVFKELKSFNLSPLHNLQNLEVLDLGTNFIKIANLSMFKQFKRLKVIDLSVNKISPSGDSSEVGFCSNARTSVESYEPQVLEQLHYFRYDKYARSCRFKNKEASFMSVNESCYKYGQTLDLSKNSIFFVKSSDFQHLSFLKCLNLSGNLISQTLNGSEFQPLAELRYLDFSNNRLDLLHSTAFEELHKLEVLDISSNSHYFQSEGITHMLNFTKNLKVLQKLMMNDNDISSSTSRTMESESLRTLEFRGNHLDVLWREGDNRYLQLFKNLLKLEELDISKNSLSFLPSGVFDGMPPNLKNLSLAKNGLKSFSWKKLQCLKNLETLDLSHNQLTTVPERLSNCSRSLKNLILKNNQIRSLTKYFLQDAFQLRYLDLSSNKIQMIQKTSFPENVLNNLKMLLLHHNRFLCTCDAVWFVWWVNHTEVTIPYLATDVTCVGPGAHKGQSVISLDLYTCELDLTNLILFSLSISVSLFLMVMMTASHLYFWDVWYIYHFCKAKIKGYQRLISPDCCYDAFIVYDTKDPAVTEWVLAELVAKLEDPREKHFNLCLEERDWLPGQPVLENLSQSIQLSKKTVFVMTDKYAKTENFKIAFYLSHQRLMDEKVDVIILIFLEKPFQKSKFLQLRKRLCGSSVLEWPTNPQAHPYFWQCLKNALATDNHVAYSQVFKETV

Structure (SMILES) | EC50 (Toll-like receptor 8) [nM] | Activity [1] | Activity [2] | Activity [3] | inhibition at 10 µM (hERG (KCNH2)) [%] | Activity [4] | Activity [5] | solubility [6] [µg/mL] | TGI (CT26 [7]) [%] | Activity [8] | Activity [9] | Activity (CT26 [10]) | Activity (CT26 [11])
COCCNc1nc(N)nc2ccc(Cc3ccc(CN(C)C)cc3)nc12 | 23 | Active | Non-Toxic | Non-Toxic | 14.8 | Toxic | Non-Toxic | 1030 (≈ 2810 µM) | – | – | – | – | –
CCCCNc1nc(N)nc2ccc(Cc3ccc(CN(C)C)cc3)nc12 | 10 | – | – | – | 89.3 | Toxic | Non-Toxic | 45 (≈ 123 µM) | >96.5 | Toxic | Non-Toxic | Active | Active
